Key:
MTT assay = format: cell-based, human; details: human, MCF-7 breast cancer cells, MCF-7, 100 μM; for cytotoxicity at 24 h, 100 µM: % Cytotoxicity ± SD; for viability at 24 h, 100 µM: % Viability
[1] = system: MCF-7 breast cancer cells; test: MTT assay; format: cell-based, human; details: MCF-7, 100 μM, 24 h, 100 µM
h-NTPDase1 = biological target: T1, h-NTPDase1 (Homo sapiens, UniProt P49961); test: h-NTPDase activity assay; format: biochemical; details: for inhibition at 100 µM: read-out: % Inhibition h-NTPDase1
T1 sequence (P49961 1-510): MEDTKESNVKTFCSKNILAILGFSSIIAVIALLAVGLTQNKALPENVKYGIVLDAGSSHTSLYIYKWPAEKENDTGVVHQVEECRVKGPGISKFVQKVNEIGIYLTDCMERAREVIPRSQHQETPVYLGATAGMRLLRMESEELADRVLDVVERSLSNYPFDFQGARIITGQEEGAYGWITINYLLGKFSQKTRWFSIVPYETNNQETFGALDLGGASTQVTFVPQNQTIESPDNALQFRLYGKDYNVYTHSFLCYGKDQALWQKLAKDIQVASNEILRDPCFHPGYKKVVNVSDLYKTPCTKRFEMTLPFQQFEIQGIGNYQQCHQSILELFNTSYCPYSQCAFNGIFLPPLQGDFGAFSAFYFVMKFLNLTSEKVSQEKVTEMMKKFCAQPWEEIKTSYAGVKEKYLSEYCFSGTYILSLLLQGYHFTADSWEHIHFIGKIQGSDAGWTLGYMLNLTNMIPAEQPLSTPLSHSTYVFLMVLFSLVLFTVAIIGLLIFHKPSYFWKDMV

h-NPP1 = biological target: T2, h-NPP1 (Homo sapiens, UniProt P22413); test: h-NPP1 activity assay; format: biochemical; details: for inhibition at 100 µM: read-out: % Inhibition h-NPP1
T2 sequence (P22413 1-925): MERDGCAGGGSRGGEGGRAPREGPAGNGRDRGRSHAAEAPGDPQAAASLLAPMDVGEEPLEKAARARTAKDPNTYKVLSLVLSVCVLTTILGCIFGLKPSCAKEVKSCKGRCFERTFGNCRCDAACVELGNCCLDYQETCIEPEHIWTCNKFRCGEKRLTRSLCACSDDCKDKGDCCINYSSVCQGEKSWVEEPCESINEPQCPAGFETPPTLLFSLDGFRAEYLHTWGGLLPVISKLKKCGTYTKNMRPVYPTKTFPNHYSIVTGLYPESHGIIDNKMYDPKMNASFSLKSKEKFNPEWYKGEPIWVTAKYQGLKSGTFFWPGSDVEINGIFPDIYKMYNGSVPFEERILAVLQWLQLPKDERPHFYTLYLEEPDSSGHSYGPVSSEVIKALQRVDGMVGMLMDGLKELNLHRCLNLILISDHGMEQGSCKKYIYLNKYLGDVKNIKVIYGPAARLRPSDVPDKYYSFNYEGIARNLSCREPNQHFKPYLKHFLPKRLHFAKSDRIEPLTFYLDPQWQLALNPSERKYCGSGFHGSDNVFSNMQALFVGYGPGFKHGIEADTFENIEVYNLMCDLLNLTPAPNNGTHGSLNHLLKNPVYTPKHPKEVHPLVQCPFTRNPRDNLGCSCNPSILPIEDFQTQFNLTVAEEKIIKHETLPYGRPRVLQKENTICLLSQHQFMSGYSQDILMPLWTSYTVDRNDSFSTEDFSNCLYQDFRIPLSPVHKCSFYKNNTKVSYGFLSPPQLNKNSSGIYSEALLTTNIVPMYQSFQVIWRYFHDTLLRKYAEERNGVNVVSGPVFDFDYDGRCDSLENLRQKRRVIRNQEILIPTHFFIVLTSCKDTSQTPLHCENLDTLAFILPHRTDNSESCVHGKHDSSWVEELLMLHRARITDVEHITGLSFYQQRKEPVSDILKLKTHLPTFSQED

h-NTPDase2 = biological target: T3, h-NTPDase2 (Homo sapiens, UniProt Q9Y5L3); test: h-NTPDase activity assay; format: biochemical; details: for inhibition at 100 µM: read-out: % Inhibition h-NTPDase2
T3 sequence (Q9Y5L3 1-495): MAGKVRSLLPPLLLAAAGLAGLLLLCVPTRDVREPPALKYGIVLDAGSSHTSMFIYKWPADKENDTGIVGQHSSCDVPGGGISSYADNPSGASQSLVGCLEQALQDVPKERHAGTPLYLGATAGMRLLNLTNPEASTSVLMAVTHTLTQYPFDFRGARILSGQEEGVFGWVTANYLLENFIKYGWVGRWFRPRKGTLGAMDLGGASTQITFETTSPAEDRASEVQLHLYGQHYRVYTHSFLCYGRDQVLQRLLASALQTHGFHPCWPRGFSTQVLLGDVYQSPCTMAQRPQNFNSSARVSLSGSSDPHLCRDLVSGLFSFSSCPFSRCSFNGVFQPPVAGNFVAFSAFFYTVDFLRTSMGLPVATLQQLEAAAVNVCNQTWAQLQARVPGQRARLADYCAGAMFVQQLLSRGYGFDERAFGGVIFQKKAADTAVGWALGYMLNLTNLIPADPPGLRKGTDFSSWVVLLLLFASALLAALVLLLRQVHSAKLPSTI

h-NTPDases = test: h-NTPDase activity assay, all four isoenzymes; format: biochemical, human
Outline: (§1)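 Human NTPDase1, -2, -3 or -8 came from COS-7 cells transfected with plasmids via Lipofectamine, harvested at 44–48 h, sonicated and cleared of nuclei, with protein measured by Bradford. Enzyme per well was 12, 37, 43 or 63 ng respectively. Compound (0.1 mM final) was pre-incubated 10 min at 37 °C in 50 mM Tris–HCl, 5 mM CaCl2, pH 7.4. The reaction was started with ATP (100 µM), run 15 min, and stopped with malachite green; Pi was read at 630 nm.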

h-NTPDase3 = biological target: T4, h-NTPDase3 (Homo sapiens, UniProt O75355); test: h-NTPDase activity assay; format: biochemical; details: for inhibition at 100 µM: read-out: % Inhibition h-NTPDase3
T4 sequence (O75355 1-529): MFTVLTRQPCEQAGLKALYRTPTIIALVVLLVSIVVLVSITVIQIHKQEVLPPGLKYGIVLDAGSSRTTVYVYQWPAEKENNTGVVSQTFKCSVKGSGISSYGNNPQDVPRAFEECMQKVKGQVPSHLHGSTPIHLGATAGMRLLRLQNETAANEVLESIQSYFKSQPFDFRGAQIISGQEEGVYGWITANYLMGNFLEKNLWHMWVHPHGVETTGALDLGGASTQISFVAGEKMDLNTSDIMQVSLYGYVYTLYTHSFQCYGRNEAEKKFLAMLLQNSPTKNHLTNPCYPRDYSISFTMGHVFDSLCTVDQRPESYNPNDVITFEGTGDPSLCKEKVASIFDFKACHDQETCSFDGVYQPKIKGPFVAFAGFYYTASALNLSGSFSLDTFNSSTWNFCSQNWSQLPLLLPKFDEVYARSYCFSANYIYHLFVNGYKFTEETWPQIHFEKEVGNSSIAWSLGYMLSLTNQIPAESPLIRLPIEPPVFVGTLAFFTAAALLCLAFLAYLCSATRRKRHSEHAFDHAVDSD
Outline: as §1

h-e5’NT = biological target: T5, h-e5’NT (Homo sapiens, UniProt P21589); test: h-e5’NT activity assay; format: biochemical; details: for inhibition at 100 µM: read-out: % Inhibition h-e5’NT
T5 sequence (P21589 27-574): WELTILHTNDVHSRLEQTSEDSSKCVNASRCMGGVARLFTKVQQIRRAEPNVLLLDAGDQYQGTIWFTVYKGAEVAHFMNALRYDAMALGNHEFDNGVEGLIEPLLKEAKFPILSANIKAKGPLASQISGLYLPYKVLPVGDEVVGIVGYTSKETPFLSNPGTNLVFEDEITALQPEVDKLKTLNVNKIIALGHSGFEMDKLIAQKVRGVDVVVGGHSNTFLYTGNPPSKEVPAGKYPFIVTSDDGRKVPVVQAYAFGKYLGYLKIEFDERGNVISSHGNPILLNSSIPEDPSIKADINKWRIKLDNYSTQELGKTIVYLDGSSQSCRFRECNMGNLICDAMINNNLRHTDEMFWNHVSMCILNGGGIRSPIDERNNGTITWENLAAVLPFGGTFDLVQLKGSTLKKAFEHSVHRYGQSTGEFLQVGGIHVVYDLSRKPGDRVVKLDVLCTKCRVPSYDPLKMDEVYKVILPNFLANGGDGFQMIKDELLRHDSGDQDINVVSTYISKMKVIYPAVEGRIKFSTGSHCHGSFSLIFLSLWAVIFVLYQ
Outline: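 Human ecto-5′-nucleotidase from transfected COS-7 cells was pre-incubated 10 min at 37 °C with compound (0.1 mM final) in 50 mM Tris–HCl with MgCl₂ and CaCl₂, pH 7.4. The reaction was started with AMP (2 mM solution as added) and run 20 min at 37 °C. Released phosphate was detected with malachite green at 630 nm, in triplicate.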

h-NTPDase8 = biological target: T6, h-NTPDase8 (Homo sapiens, UniProt Q5MY95); test: h-NTPDase activity assay; format: biochemical
T6 sequence (Q5MY95 1-495): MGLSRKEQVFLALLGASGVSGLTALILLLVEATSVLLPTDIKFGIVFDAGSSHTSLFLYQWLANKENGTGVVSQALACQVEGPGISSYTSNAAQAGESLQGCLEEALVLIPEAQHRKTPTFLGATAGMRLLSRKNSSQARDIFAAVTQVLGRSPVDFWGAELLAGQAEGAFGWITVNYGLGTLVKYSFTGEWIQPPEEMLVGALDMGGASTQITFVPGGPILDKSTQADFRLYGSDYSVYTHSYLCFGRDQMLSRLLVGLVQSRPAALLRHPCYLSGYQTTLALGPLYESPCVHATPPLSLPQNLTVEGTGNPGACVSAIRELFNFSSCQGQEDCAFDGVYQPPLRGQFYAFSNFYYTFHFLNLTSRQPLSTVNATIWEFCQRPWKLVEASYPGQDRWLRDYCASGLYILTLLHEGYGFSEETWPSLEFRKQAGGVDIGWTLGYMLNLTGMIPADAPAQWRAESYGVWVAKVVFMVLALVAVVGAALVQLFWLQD

[2] = system: h-NTPDase1, -2, -3, and -8 isoenzymes, h-NPP1, and h-e5′NT; test: Enzymatic assays, all ectonucleotidases; format: biochemical, human; details: at 100 µM

Row | inhibition at 100 µM (h-NTPDase1) [%] | IC50 (h-NPP1) [µM] | inhibition at 100 µM (h-NPP1) [%] | inhibition at 100 µM (h-NTPDase2) [%] | activity against all four h-NTPDase isoenzymes (h-NTPDases) | inhibition at 100 µM (h-NTPDase3) [%] | IC50 (h-e5’NT) [µM] | inhibition at 100 µM (h-e5’NT) [%] | IC50 (h-NTPDase8) [µM] | IC50 (h-NTPDase1) [µM] | IC50 (h-NTPDase2) [µM] | IC50 (h-NTPDase3) [µM] | inhibition at 100 µM (h-NTPDase8; read-out: % Inhibition h-NTPDase8, at 100 µM) [%] | % inhibition for all enzymes except h-e5′NT [2] | Compound | cytotoxicity at 24 h, 100 µM (MTT assay) [%] | viability at 24 h, 100 µM (MTT assay) [%] | % Viability [1] [%] | % Cytotoxicity ± SD [1] [%]
1 |  |  |  |  |  |  |  |  | 101 ± 2.34 | 16.1 ± 1.02 | 24.1 ± 3.01 | 4.31 ± 0.41 |  |  | Nc1c(S(=O)(=O)O)cc(Nc2ccc(Nc3nc(Cl)nc(Nc4cccc(S(=O)(=O)O)c4)n3)c(S(=O)(=O)O)c2)c2c1C(=O)c1ccccc1C2=O [Reactive blue 2, reference compound] |  |  |  | 
2 |  |  |  |  |  |  | 42.1 ± 7.8 |  |  |  |  |  |  |  | Cc1ccc(C(=O)Nc2ccc(S(=O)(=O)O)c3cc(S(=O)(=O)O)cc(S(=O)(=O)O)c23)cc1NC(=O)c1cccc(NC(=O)Nc2cccc(C(=O)Nc3cc(C(=O)Nc4ccc(S(=O)(=O)O)c5cc(S(=O)(=O)O)cc(S(=O)(=O)O)c45)ccc3C)c2)c1 [Suramin, reference compound] |  |  |  | 

More lines, now with the values behind:

Row | Compound | inhibition at 100 µM (h-NTPDase1) [%] | IC50 (h-NPP1) [µM] | inhibition at 100 µM (h-NPP1) [%] | inhibition at 100 µM (h-NTPDase2) [%] | activity against all four h-NTPDase isoenzymes (h-NTPDases) | inhibition at 100 µM (h-NTPDase3) [%] | IC50 (h-e5’NT) [µM] | inhibition at 100 µM (h-e5’NT) [%] | IC50 (h-NTPDase8) [µM] | IC50 (h-NTPDase1) [µM] | IC50 (h-NTPDase2) [µM] | IC50 (h-NTPDase3) [µM] | inhibition at 100 µM (h-NTPDase8; read-out: % Inhibition h-NTPDase8, at 100 µM) [%] | % inhibition for all enzymes except h-e5′NT [2] | cytotoxicity at 24 h, 100 µM (MTT assay) [%] | viability at 24 h, 100 µM (MTT assay) [%] | % Viability [1] [%] | % Cytotoxicity ± SD [1] [%]
3 | O=C(NCc1ccc(Cl)cc1Cl)c1ccc2ncccc2c1 [Compound 4j, N-(2,4-dichlorobenzyl)quinoline-6-carboxamide] | 33.1 | 13.5 ± 1.24 | 85.5 | 26.2 | poor activity | 35.6 | 0.44 ± 0.07 | 72.4 |  |  |  |  |  |  | 55 ± 1.36 | 43 to 45 | 45.0 | 
4 | O=C(NCc1ccc(Cl)cc1)c1ccc2ncccc2c1 [Compound 4a, N-(4-chlorobenzyl)quinoline-6-carboxamide] | 37 | 0.23 ± 0.02 | 67 |  | poor activity | 30.6 | 0.092 ± 0.02 | 67.9 |  |  |  |  |  |  | 37 | 62.7 |  | 37.3 ± 1.80
5 | COc1ccc(CNC(=O)c2ccc3ncccc3c2)c(OC)c1 [Compound 4i, N-(2,4-dimethoxybenzyl)quinoline-6-carboxamide] | 19.5 |  |  | 39.6 | poor activity | 25.1 | 0.99 ± 0.13 | 54.9 |  |  |  |  | 29.8 | less than 50% | 41.5 ± 0.31 | 58.5 |  | 

From PMC13022283 (Scientific Reports, 2026)
